The list is not random: actives were taken first. Their share in the collection is about 7.6%.
M1 agonist: M1 muscarinic receptor agonists, primary screen, CHO-M1 cells, Fluo-4 calcium, agonist mode. AID 626, 2007. B-score at 10 µM. Muscarinic acetylcholine receptor M1. Fluo-4 calcium fluorescence; active compounds read high. 3% of 64,000 active;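 active = fluorescence rise, raw or as B-score row- and column-corrected plate score, outside the 99.7% band of its plate's samples, either direction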
hDAT+cocaine: changed hDAT dopamine uptake under cocaine IC80, either direction, primary screen, cocaine antagonist project, cell-based, LLC-PK1 hDAT, [14C]-dopamine uptake, MLSMR; Sodium-dependent dopamine transporter (Homo sapiens), Q01959; LLC-PK1 hDAT cells, [14C]-dopamine uptake with cocaine IC80; actives deviate in either direction; B-score at 10 µM; 1.3% of 110,000 active;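 active = Z score or B-score, a plate-position-corrected score, falls beyond the plate's 99.7% confidence bounds, in either direction; inactive = both scores lie inside the 99.7% bounds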
M1 antag: antagonists of rat M1 muscarinic receptor; Muscarinic acetylcholine receptor M1 (Rattus norvegicus), P08482; CHO-M1 cells, Fluo-4 calcium, ACh EC80 antagonist mode; active compounds read low; B-score at 10 µM; 3.4% of 64,000 active;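 active = calcium fluorescence response, raw or row-and-column corrected B-score, differing from the plate sample mean either way at a set confidence level, mostly lower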
D1 mod: D1 CRE-luciferase signal change, two-sided – cell-based, HEK293 D1, dopamine EC30, D1 allosteric modulator project, primary screen; B-score at 10 µM; 5.9% of 58,000 active; dopamine EC30 potentiation; actives deviate in either direction;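 active = luminescence count or its row- and column-corrected plate score outside the 99.7% band of the plate's sample wells, on either side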
HEK293 NFkB inh: inhibitors of PMA/ionomycin-induced NF-kB reporter, primary screen, antigen receptor NF-kB inhibitor project, cell-based, HEK-293 luciferase reporter, luminescence | inhibition, % at 3 µM | AID 465, 2006 | 0.21% of 62,000 active | HEK-293 NF-kB luciferase reporter;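 active = inhibition above the mean of all tested compounds plus 3 SD, cut at about 40% in these data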
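Material: HEK-293 cells with stable firefly luciferase reporter driven by four HIV NF-kB elements / Also added: PMA plus ionomycin mix as NF-kB-activating stimulus / Compound dosing: 3 µM once, 0.30% DMSO / Times: 1 h pretreatment, 16 h stimulation, 37 °C / Signal: luminescence / Evaluation: per-plate % inhibition versus controls / Benchmarks: DMSO and 10 µM reference inhibitor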
Jurkat viability: cytotoxicity toward Jurkat T cells, primary screen, cytotoxicity control, cell-based, Jurkat E6.1, 60K MLSMR library | AID 463, 2006 | inhibition, % at 4 µM | 1.2% of 56,000 active | Jurkat E6.1 viability, ATP luminescence, 48 h;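 active = inhibition above the mean inhibition of all tested compounds plus 3 SD, cut at about 28% in these data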
M1 ag confirm: rat M1 muscarinic receptor agonists, confirmation, CHO-M1 cells, Fluo-4 calcium, duplicate retest. shares compounds with M1 agonist. Fluo-4 calcium fluorescence, agonist mode; actives lie on both sides. fluorescence change (max-min) at 10 µM. 19% of 1,700 active. AID 1488, 2009;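 active = fluorescence change differs from the solvent-only DMSO control mean at a set confidence level in both duplicate runs; inconclusive = differs from solvent-only control mean in just one of two runs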;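 note: an EC20 dose of acetylcholine follows compound addition during the same imaging run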
M4 ag counter: agonist activity at rat M4 receptor, confirmation, counter-screen for M1 allosteric modulator project, cell-based, agonist mode; CHO M4/Gqi5 cells, Fluo-4 calcium fluorescence; actives lie on both sides; shares compounds with M1 agonist; 9% of 1,700 active; AID 1741, 2009; fluorescence change (max-min) at 10 µM;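 active = fluorescence change differing from the plate's solvent-only control wells at 99.7% confidence in both duplicates, whether higher or lower; inconclusive = differs from solvent controls in only one of two duplicates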
Target sequence (P08485 whole entry, looked up): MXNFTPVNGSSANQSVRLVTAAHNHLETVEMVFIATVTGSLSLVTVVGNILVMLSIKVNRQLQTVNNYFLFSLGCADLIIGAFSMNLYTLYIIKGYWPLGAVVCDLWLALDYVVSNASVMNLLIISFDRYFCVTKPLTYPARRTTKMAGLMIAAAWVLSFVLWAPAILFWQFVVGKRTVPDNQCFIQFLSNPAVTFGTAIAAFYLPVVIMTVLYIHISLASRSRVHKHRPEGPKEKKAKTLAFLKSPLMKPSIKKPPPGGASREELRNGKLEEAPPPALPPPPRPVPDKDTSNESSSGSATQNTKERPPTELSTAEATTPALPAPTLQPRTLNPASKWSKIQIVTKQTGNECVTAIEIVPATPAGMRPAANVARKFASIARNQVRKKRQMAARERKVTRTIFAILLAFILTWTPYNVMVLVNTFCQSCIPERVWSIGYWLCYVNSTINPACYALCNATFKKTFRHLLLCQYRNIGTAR
A number is an active result; . = inactive; ? = inconclusive; / = no result shown.

SMILES | M1 agonist | hDAT+cocaine | M1 antag | D1 mod | HEK293 NFkB inh | Jurkat viability | M1 ag confirm | M4 ag counter
Cn1c(CC2C(=O)Nc3ccc(Br)cc32)nc2ccccc2c1=O (stereo not drawn) | 1.98 | . | . | . | . | . | ? | .
O=S(=O)(C=C(c1ccccc1)c1ccccc1)c1ccccc1 | / | . | / | / | / | / | / | /
O=C(CSCc1nc2ccccc2[nH]1)N1CCN(c2ccc(F)cc2)CC1 | . | . | . | . | . | . | / | /
CC(C)N1CCc2c(sc(NC(=O)c3ccc(S(=O)(=O)N4CCOCC4)cc3)c2C(N)=O)C1 | 8.9 | . | . | / | . | . | . | .
CCCCn1c(SCc2cc(=O)[nH]c3ccccc23)nc2c1c(=O)n(C)c(=O)n2C | . | . | . | . | . | . | / | /
COC(=O)C1(S(=O)(=O)c2ccc(C)cc2)CCOCC1 | / | . | / | / | / | / | / | /
O=C(NCCN1CCOCC1)c1cc2sccc2n1Cc1ccc(F)cc1 | . | . | . | . | . | . | / | /
COc1cc(-c2nnc(SCC#CCO)o2)cc(OC)c1OC | 5.8 | . | . | . | . | . | . | .
CCOC(=O)c1cccc(NC(=O)CSc2nnc(CNc3ccc(C)cc3)n2CC)c1 | . | . | . | . | . | . | / | /
CSc1nc(-c2ccco2)cc(C(F)(F)F)c1C#N | / | . | / | / | / | / | / | /
COC(=O)C1C(=O)CC(C)(O)C(C(=O)OC)C1/C=C/c1ccccc1 (stereo not drawn) | . | . | . | . | . | . | / | /
CCCCOc1ncnc2c1[nH]c1ccc(F)cc12 | 5.4 | . | . | . | . | 61 | . | .
N#CCC1c2ccccc2CCN1C(=O)Nc1cccc(C(F)(F)F)c1 (stereo not drawn) | / | . | / | / | / | / | / | /
CCCN(CCC)S(=O)(=O)c1ccc(NS(=O)(=O)c2ccc(F)cc2)cc1 | / | . | / | / | / | / | / | /
CCCCN1CCc2c([nH]c3ccc(C)cc23)C1=O | 3.5 | . | . | . | . | . | . | ?
Cc1ccc(N2C(=O)c3cccc4c(N5CCN(C)CC5)ccc(c34)C2=O)c2cccnc12 | 405 | . | -3.1 | . | . | . | 956 | 1220
Clc1nc2sccn2c1/C=N/n1cnc2ccccc21 | 8.4 | . | . | . | . | / | . | .
Cc1cc(C)n(C(=O)c2ccncc2)n1 | . | . | . | / | . | . | / | /
COc1cccc(NC(=O)c2cccs2)c1 | 2.4 | . | . | . | . | . | ? | ?
S=c1nc2ccccc2c2nc(-c3ccccc3)[nH]n12 | . | / | . | . | . | . | / | /
CCOC(=O)C1C(=O)CC(C)(O)C(C(=O)OCC)C1/C=C/c1ccccc1 (stereo not drawn) | 2.9 | . | . | . | . | . | . | .
Cc1cc(C)n2nc(SCC(=O)c3ccc[nH]3)nc2n1 | . | . | . | . | . | . | / | /
CCOC(=O)N1CCN(C(=O)CSc2nnc(-c3ccc(C(C)(C)C)cc3)o2)CC1 | 6.9 | . | . | . | . | . | . | .
CSc1nc(-c2ccco2)cc(-c2ccccc2)c1C#N | 15 | . | . | . | . | . | ? | ?
Cn1cccc1-c1nc2ccc(NC(=O)c3cccs3)cc2[nH]1 | 8.5 | . | . | . | . | . | ? | .
SMILES | M1 agonist | hDAT+cocaine | M1 antag | D1 mod | HEK293 NFkB inh | Jurkat viability | M1 ag confirm | M4 ag counter
CCCCN(CCCC)C(=O)CSc1nnc(-c2cc(OC)c(OC)c(OC)c2)o1 | 4.4 | . | . | . | . | . | ? | ?
c1ccc(-n2c(-c3ccncc3)nnc2-c2cccs2)cc1 | 9.24 | . | . | . | . | . | ? | ?
COc1cccc(-c2nnc(SCC(=O)Nc3cc(C)on3)n2C)c1 | / | . | / | / | / | / | / | /
O=C(Nc1ccc(Cl)c(Cl)c1)N1CC=CCC1 | / | . | / | . | . | . | / | /
CCOC(=O)C1CCCN(C(=O)CN2CCN(Cc3ccc(Cl)cc3)C2=O)C1 (stereo not drawn) | 23 | . | . | . | . | / | 202 | .
COCCNc1ncnc2c1cnn2Cc1ccc(Cl)cc1 | 3.1 | . | . | . | . | . | ? | .
C=C(C)Cn1c(=O)c2c(nc3n2CCN3c2cccc(Cl)c2C)n(C)c1=O | 3 | . | . | . | . | . | . | .
COc1cc(NC(=O)c2cccc3c2C(=O)N(Cc2cccnc2)C3)cc(OC)c1OC | 3.2 | . | . | . | 58 | . | . | .
COc1cccc(C(=O)N2CCN=C2SCc2cccnc2)c1OC | . | . | . | . | . | . | / | /
CCN(C(=O)COc1cc(=O)n(CC)c2ccccc12)c1cccc(Cl)c1 | 4.4 | . | . | . | . | . | . | .
O=C(O)c1ccccc1S(=O)(=O)c1ccccc1CO | 8 | . | . | . | . | . | . | .
CCOc1ccc(C2C(C(=O)OC)=C(C)N=C3SCCC(=O)N32)cc1OCC (stereo not drawn) | . | . | . | / | . | . | / | /
Nc1nc(CN2CCN(Cc3ccc4c(c3)OCO4)CC2)nc(Nc2ccccc2)n1 | . | . | . | . | . | . | / | /
CCCCOc1ccc(-c2nnn(CC(=O)c3c[nH]c4ccccc34)n2)cc1 | / | . | / | / | / | / | / | /
O=C(NCCc1ccc(Cl)cc1)c1cnc2n(c1=O)CCS2 | -2.9 | . | . | / | . | . | ? | .
CCCCOC(=O)CCc1nc2ccccc2[nH]1 | 3.6 | . | . | / | / | / | . | .
N#C/C(C(=O)NCc1ccco1)=C1/SC(Cc2ccc(F)cc2)C(=O)N1c1ccccc1 (stereo not drawn) | 2.4 | . | . | . | / | / | . | ?
CN(C)S(=O)(=O)c1ccc(S(=O)(=O)N(CC(=O)Nc2ccccc2)CC2CCCO2)cc1 (stereo not drawn) | . | . | . | . | . | . | / | /
CCn1c(N)c(C(=O)Nc2ccccc2C(=O)OC)sc1=S | . | . | . | . | . | . | / | /
CC(CN1CCOCC1)OC(=O)c1ccc(Br)cc1 (stereo not drawn) | 34 | . | . | / | . | . | ? | .
CSc1nc(=O)n2cccc(C)c2n1 | / | . | / | / | / | / | / | /
CC1=C(C(=O)OCC2CCCO2)C(c2cccc(C(F)(F)F)c2)C2=C(CC(c3ccco3)CC2=O)N1 (stereo not drawn) | / | . | / | / | / | / | / | /
CCCCC(=O)Nc1ccc(NC(=O)C2CC2)cn1 | . | . | . | . | . | . | / | /
CCN(CC)c1ccc(-c2nn3c(-c4cccnc4)nnc3s2)cc1 | 8.6 | . | -6.2 | . | / | / | . | .

Screening data deposited in PubChem by several laboratories.
